Test results from ChEMBL document CHEMBL1156167 (Bioorg Med Chem Lett, 2010).
Active and inactive are the calls of the source. The calls are words filed in the database; no cut-off is given here.

How the values were obtained:
[1] = target: T1, Sphingosine 1-phosphate receptor 3 (Homo sapiens, UniProt Q99500); experiment: Displacement of [33P]sphingosine-1-phosphate from human S1P3 receptor expressed in HEK293T cells after 60 mins by scintillation counting; format: cell-based, HEK-293T
[2] = target: T2, Sphingosine 1-phosphate receptor 1 (Homo sapiens, UniProt P21453); experiment: Displacement of [33P]sphingosine-1-phosphate from human S1P1 receptor expressed in HEK293T cells after 60 mins by scintillation counting; format: cell-based, HEK-293T
[3] = target: Sphingosine 1-phosphate receptor 5 (Homo sapiens, UniProt Q9H228); experiment: Displacement of [33P]sphingosine-1-phosphate from human S1P5 receptor expressed in HEK293T cells after 60 mins by scintillation counting; format: cell-based, HEK-293T
[4] = target: T1, Sphingosine 1-phosphate receptor 3; experiment: Agonist activity at human S1P3 receptor expressed in HEK293T cells assessed as stimulation of gamma-[35S]GTP binding after 30 mins by scintillation counting
[5] = species on record: Homo sapiens; experiment: Selectivity ratio of EC50 for human S1P3 receptor to EC50 for human S1P1 receptor by gamma-[35S]GTP binding assay; format: functional
[6] = target: T2, Sphingosine 1-phosphate receptor 1; experiment: Agonist activity at human S1P1 receptor expressed in HEK293T cells assessed as stimulation of gamma-[35S]GTP binding after 30 mins by scintillation counting
[7] = target: T3, Sphingosine 1-phosphate receptor 4 (Homo sapiens, UniProt O95977); experiment: Displacement of [33P]sphingosine-1-phosphate from human S1P4 receptor expressed in HEK293T cells after 60 mins by scintillation counting; format: cell-based, HEK-293T
T3 sequence (O95977 whole entry): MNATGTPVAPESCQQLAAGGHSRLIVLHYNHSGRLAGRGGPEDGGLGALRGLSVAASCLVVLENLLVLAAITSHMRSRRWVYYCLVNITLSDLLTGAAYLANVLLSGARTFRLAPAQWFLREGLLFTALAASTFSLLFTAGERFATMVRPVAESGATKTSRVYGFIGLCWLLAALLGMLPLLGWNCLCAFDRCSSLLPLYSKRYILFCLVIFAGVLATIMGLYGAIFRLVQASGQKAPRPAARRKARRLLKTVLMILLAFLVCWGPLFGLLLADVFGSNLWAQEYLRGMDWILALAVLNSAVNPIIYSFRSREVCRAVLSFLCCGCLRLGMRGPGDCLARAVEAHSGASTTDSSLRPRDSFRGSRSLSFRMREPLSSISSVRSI

[8] = species on record: Homo sapiens; experiment: Selectivity ratio of IC50 for human S1P3 receptor to IC50 for human S1P1 receptor by [33P]sphingosine-1-phosphate displacement assay
[9] = tested on: Mus musculus; experiment: Metabolic stability in C57BL/6 mouse assessed as alcohol pro-drug to phosphate drug conversion at 10 mg/kg, po after 6 hrs; format: ADME, organism-based; set-up: dose 10 mg/kg, route oral; conditions: in vivo
Method in brief: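 Alcohol pro-drug dosed orally to mouse at 10 mg/kg. At 6 h, the amount converted in vivo to the phosphate was determined and expressed as percent conversion of alcohol to phosphate.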

[10] = tested on: Mus musculus; experiment: Immunomodulatory activity in C57BL/6 mouse assessed as induction of lymphopenia at 10 mg/kg, po after 6 hrs by complete blood count analysis; format: functional
Method in brief: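 Pro-drug alcohol given to mouse as a single oral dose of 10 mg/kg. Redistribution of circulating lymphocytes was measured 6 h post-dose and reported as percent lymphopenia.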

[11] = tested on: Mus musculus; experiment: Immunomodulatory activity in C57BL/6 mouse assessed as induction of lymphopenia at 0.3 to 10 mg/kg, po after 6 hrs by complete blood count analysis; format: functional, organism-based
Method in brief: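 Mouse given a single oral dose of the pro-drug alcohol at 0.3, 1.0, 3.0 or 10.0 mg/kg alongside a vehicle group. Circulating lymphocyte redistribution was measured 6 h post-dose and expressed as lymphopenia relative to vehicle.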

[12] = target: T2, Sphingosine 1-phosphate receptor 1; experiment: Ratio of compound IC50 to PPI-4667-P IC50 for human S1P1 receptor expressed in HEK293T cells; format: cell-based; conditions: HEK-293T

T2 sequence (P21453 whole entry): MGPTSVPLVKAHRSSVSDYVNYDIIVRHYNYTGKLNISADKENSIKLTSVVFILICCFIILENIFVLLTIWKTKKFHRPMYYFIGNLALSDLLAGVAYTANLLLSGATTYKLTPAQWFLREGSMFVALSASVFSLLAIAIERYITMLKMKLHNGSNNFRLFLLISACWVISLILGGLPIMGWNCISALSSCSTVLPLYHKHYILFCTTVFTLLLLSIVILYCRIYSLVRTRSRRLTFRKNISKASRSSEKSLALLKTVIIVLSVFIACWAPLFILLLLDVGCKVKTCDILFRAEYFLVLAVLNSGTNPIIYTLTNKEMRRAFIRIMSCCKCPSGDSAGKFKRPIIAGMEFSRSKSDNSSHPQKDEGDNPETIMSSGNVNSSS
Chain of Sphingosine 1-phosphate receptor 5 (Q9H228 whole entry): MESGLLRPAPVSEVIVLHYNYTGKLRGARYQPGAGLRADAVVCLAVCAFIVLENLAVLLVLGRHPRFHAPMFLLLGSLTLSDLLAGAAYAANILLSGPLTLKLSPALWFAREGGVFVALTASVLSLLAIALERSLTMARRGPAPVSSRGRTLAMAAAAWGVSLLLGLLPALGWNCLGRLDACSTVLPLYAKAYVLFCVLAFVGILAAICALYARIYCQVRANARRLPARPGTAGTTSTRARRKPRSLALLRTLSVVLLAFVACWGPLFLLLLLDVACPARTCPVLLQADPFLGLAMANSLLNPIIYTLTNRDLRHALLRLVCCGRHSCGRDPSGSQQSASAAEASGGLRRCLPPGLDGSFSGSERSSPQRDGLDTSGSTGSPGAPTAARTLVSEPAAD
T1 sequence (Q99500 whole entry): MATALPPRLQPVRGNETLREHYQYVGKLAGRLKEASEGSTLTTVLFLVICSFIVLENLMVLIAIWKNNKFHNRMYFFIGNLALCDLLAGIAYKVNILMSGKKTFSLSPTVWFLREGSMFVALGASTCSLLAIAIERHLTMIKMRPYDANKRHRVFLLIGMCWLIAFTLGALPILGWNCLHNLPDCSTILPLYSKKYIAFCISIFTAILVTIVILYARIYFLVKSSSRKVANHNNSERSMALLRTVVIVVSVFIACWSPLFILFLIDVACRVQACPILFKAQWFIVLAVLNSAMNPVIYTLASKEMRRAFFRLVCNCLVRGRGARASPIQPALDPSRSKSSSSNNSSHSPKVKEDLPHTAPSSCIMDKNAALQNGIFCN

| IC50 [1] [µM] | IC50 [2] [µM] | EC50 [4] [µM] | EC50 [6] [µM] | Ratio IC50 [8] | Compound | other results |
| --- | --- | --- | --- | --- | --- | --- |
| > 10 | > 10 |  |  |  | C[C@](N)(COP(=O)(O)O)C(=O)Nc1ccc(OCCc2ccc(-c3ccccc3)cc2)c(C(=O)O)c1 |  |
| 3.8 | 0.00414 | > 3 | 0.0183 | 917 | C[C@](N)(COP(=O)(O)O)C(=O)Nc1ccc(C(=O)CCc2ccc(-c3ccccc3)cc2)cc1 | IC50 [3]: 1.36 µM; Ratio EC50 [5]: > 164; IC50 [7]: 0.0131 µM |
| > 1 | 0.15 |  |  |  | C[C@](N)(COP(=O)(O)O)C(=O)Nc1ccc(OCCc2ccc(-c3ccccc3)cc2)c(C(N)=O)c1 |  |
|  |  |  |  |  | C[C@](N)(CO)C(=O)Nc1ccc(C(=O)CCc2ccc(-c3ccccc3)cc2)cc1 | Activity [9]: 40%; Activity [10]: 84% |
|  |  |  |  |  | C[C@](N)(CO)C(=O)Nc1ccc(SCCc2ccc(-c3ccccc3)cc2)cc1 | Activity [10]: 21% |
|  |  |  |  |  | C[C@](N)(CO)c1nc(-c2ccc(OCc3ccc(-c4ccccc4)cc3)c(C(F)(F)F)c2)c[nH]1 | Activity [11]: Active |
| 2 | 0.0034 |  |  | 588 | C[C@](N)(COP(=O)(O)O)C(=O)Nc1ccc(OCCc2ccc(-c3ccccc3)cc2)c(C#N)c1 | Ratio IC50 [12]: 3 |
| > 100 | 0.0094 | > 3 | 0.0224 | > 10000 | C[C@](N)(COP(=O)(O)O)c1nc(-c2ccc(OCCc3ccc(-c4ccccc4)cc3)c(C(F)(F)F)c2)c[nH]1 | IC50 [3]: 0.184 µM; Ratio EC50 [5]: > 134; Activity [9]: 6.8%; Activity [10]: 64%; IC50 [7]: 0.0065 µM |
|  |  |  |  |  | C[C@](N)(CO)C(=O)Nc1ccc(C(=O)NCc2ccc(-c3ccccc3)cc2)cc1 | Activity [10]: 32% |
|  |  | 0.0548 | 0.0022 | 19 | C[C@](N)(COP(=O)(O)O)c1nc(-c2ccc(OCc3ccc(-c4ccccc4)cc3)cc2)c[nH]1 | Ratio EC50 [5]: 25 |
| 0.285 | 0.0008 |  |  | 356 | C[C@](N)(COP(=O)(O)O)C(=O)Nc1ccc(OCCc2ccc(-c3ccccc3)cc2)c(Cl)c1 |  |
| 2 | 0.00023 | > 3 | 0.00162 | 8700 | C[C@](N)(COP(=O)(O)O)c1nc(-c2ccc(OCc3ccc(-c4ccccc4)cc3)c(C(F)(F)F)c2)c[nH]1 | IC50 [3]: 0.0096 µM; Ratio EC50 [5]: > 1850; Activity [9]: 70.1%; Activity [10]: 85%; IC50 [7]: 0.0044 µM |
| > 10 | 0.021 |  |  | > 476 | COC(=O)c1cc(NC(=O)[C@@](C)(N)COP(=O)(O)O)ccc1OCCc1ccc(-c2ccccc2)cc1 |  |
| > 1 | 0.5 |  |  |  | CNC(=O)c1cc(NC(=O)[C@@](C)(N)COP(=O)(O)O)ccc1OCCc1ccc(-c2ccccc2)cc1 |  |
| 4.5 | 0.00024 | > 3 | 0.00144 | 18800 | C[C@](N)(COP(=O)(O)O)C(=O)Nc1ccc(OCCc2ccc(-c3ccccc3)cc2)c(C(F)(F)F)c1 | IC50 [3]: 0.0872 µM; Ratio EC50 [5]: > 2080; IC50 [7]: 0.0034 µM |
|  |  |  |  |  | C[C@](N)(CO)C(=O)Nc1ccc(OCCc2ccc(-c3ccccc3)cc2)cc1 | Activity [9]: 14% |
| 1 | 0.0013 |  |  | 769 | C[C@](N)(COP(=O)(O)O)C(=O)Nc1ccc(OCCc2ccc(-c3ccccc3)cc2)c(Br)c1 |  |
|  |  | 0.12 | 0.00052 | 190 | C[C@](N)(COP(=O)(O)O)C(=O)Nc1ccc(OCCc2ccc(-c3ccccc3)cc2)cc1 | IC50 [3]: 0.0436 µM; Ratio EC50 [5]: 231; IC50 [7]: 0.0103 µM |
| 3.25 | 0.006 |  |  | 542 | Cc1cc(NC(=O)[C@@](C)(N)COP(=O)(O)O)ccc1OCCc1ccc(-c2ccccc2)cc1 |  |
| 0.7 | 0.0064 |  |  | 109 | C[C@](N)(COP(=O)(O)O)C(=O)Nc1ccc(OCCc2ccc(-c3ccccc3)cc2)cc1C(F)(F)F |  |

| Compound | IC50 [1] [µM] | IC50 [2] [µM] | EC50 [4] [µM] | EC50 [6] [µM] | Ratio IC50 [8] | other results |
| --- | --- | --- | --- | --- | --- | --- |
| CCCCCCCCCCCCC/C=C/[C@@H](O)[C@@H](N)COP(=O)(O)O | 0.00092 | 0.00078 | 0.0024 | 0.0056 |  | IC50 [7]: 0.00104 µM |
